Cl transport mod = KCC2 cotransporter modulators, thallium flux, primary screen, cell-based, HEK293 KCC2, FluoZin-2 fluorescence, MLSMR; Solute carrier family 12 member 5 (Homo sapiens), Q9H2X9; KCC2 cells, thallium flux FluoZin-2 fluorescence; B-score of Tl+ flux slope (higher = more flux/activation; lower = inhibition) at 10 µM; 2.2% of 190,000 active; AID 1456, 2008;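 active = thallium flux slope and its plate-corrected score both differing from the plate sample mean at a set confidence after two filtering rounds, in either direction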;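 note: slope of fluorescence scaled to starting intensity during 10 to 20 s after thallium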
Target sequence (Q9H2X9 whole entry, looked up): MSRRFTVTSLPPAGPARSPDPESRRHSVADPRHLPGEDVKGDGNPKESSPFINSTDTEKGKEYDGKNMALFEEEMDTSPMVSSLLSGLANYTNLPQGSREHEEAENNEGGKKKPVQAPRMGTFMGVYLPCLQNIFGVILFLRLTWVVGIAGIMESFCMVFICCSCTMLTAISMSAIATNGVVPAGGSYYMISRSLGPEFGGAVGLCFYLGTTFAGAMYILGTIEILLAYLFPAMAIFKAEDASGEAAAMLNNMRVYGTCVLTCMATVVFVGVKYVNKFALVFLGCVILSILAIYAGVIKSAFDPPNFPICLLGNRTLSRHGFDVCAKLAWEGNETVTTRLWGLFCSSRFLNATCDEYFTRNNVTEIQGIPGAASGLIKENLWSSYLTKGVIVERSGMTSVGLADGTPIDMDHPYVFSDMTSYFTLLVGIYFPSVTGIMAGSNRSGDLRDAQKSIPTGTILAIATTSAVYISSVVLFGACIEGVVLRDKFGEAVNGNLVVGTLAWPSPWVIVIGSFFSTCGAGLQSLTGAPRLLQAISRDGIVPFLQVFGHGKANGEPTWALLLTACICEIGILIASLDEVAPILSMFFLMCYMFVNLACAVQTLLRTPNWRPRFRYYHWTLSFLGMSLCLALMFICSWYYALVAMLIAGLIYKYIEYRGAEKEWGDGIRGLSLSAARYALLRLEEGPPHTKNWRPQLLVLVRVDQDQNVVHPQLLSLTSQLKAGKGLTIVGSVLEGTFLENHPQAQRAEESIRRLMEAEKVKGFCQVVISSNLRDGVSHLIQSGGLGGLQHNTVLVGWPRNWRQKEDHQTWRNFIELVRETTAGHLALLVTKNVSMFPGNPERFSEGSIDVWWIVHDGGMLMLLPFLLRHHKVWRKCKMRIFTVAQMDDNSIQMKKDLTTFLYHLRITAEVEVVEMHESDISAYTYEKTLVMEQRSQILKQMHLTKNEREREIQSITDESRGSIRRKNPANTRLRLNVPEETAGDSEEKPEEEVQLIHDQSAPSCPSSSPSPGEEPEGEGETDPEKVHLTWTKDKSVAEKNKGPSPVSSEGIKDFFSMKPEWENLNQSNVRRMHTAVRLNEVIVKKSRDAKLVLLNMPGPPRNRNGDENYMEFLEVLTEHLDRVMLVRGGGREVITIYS
bCat nuc transl = modulators of beta-catenin nuclear translocation, primary screen, imaging, HeLa cells, immunofluorescence, high-content | nuclear translocation activity, % at 5 µM | 0.3% of 190,000 active | AID 1665, 2009;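 active = nuclear translocation activity above 50% at 5 µM, with a well cell count of 50 or more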;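 note: per-cell ratio of nuclear to cytoplasmic median beta-catenin stain intensity; plate controls were DMSO negative control for no effect and GSK-3 inhibitor IX positive control for full effect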
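Test system: human HeLa cells, native beta-catenin. Compound dosing: 5 µM primary single dose, 0.1% DMSO, 0.02–20 µM confirmation series. Incubation: compound exposure 24 h at 37°C. Detection: beta-catenin immunostaining with DAPI counterstain, 20x imaging, 6 fields/well. Read-out basis: Nuclear/cytoplasmic beta-catenin signal ratio, % activation.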
MT stabilizer = microtubule stabilizers in HeLa cells, primary screen, imaging, high-content imaging | HeLa tubulin immunostaining HCS, 24 h; share of cells brighter than vehicle mean+2SD | % tubulin-high responders, % at 10 µM | 0.83% of 200,000 active;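 active = plate Z-score above 3 for both tubulin-high and condensed-nucleus cell shares, with cell loss under 80%, at 10 µM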;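 note: anti alpha tubulin signal scored within the nucleus-defined area of each cell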
DTT redox prof = compounds producing H2O2 with reducing agent – biochemical, NIH compound library profiling, artefact control for MLSCN library redox annotation, primary screen; 0.03% of 200,000 active; DTT-dependent redox cycling H2O2, phenol red/HRP absorbance; 100% = 100 µM peroxide control, 0% = buffer; activation, % at 10 µM;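 active = activation of at least 50% relative to the plate's high and low controls in the primary single-dose screen; inactive = activation below 50%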;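 note: compound incubated with DTT at 0.8 mM final as the reducing agent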
ROMK primary = ROMK potassium channel modulators, primary screen, cell-based, thallium flux, MLSMR library; ATP-sensitive inward rectifier potassium channel 1 (Homo sapiens), P48048; Tet-inducible ROMK, thallium flux fluorescence; actives lie on both sides; B-score at 10 µM; 2% of 130,000 active; AID 1918, 2009;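 active = signal ratio slope over the read window, or its plate-corrected B-score, at least 3 SD from the plate mean, either direction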;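 note: B-score of the F/F0 ratio slope over 7 to 12 s after thallium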
Numbers without * were called inactive; . = not tested or not shown. Compounds with a hit are over-represented: about 3.7% of the library has one in this group of screens.

SMILES | Cl transport mod | bCat nuc transl | MT stabilizer | DTT redox prof | ROMK primary
O=C(Nc1cccn(Cc2c(Cl)cccc2Cl)c1=O)C1CC1 | 4.08 | 0.8 | 3.7 | -2.0 | -1.39
O=C(NC(=S)Nc1cc(C(F)(F)F)ccc1N1CCOCC1)c1sc2ccccc2c1Cl | 0.344 | 0.3 | 1.0 | 0.6 | .
Cc1ccccc1NC1=NC(=S)N(c2ccccc2)C12CCOC(C)(C)C2 (configuration not stated) | 25.8* | -0.6 | 2.8 | 1.9 | .
COc1cccc(OCC(=O)O/N=C(\N)c2ccc(OC)c(OC)c2)c1 | -0.689 | -1.0 | 1.9 | 0.4 | .
Cc1ccc(/C=C2/N=C(c3ccccc3)NNC2=O)cc1 | -0.523 | 0.5 | . | . | .
COc1ccc(-c2cn3c(C)c(C(=O)Nc4cc(NC(C)=O)ccc4OC)sc3n2)cc1 | 1.34 | 2.6 | 34.2* | -0.6 | -0.464
O=C(CC1C(=O)NCCN1Cc1ccccc1C(F)(F)F)NCCc1ccccn1 (configuration not stated) | -0.0283 | 0.8 | 2.7 | 0.2 | 0.514
COC(=O)Nc1nc(C)c(C(=O)c2ccccc2)s1 | 0.41 | 55.9* | 7.7 | 1.9 | 1.68
COc1ccccc1N1CCN(c2ncnc3c2oc2ccccc23)CC1 | . | 74.0* | 26.8* | -3.9 | 0.929
COc1ccc(NC(=O)Cc2ccc(-c3ccccc3)cc2)cn1 | -0.483 | 96.5* | 25.6* | -1.1 | 1.89
O=[N+]([O-])c1cccc(-c2n[nH]c(=S)n2-c2ccccc2)c1 | 0.223 | 0.1 | . | . | 0.135
Cc1c(NC(=S)NC(=O)c2ccc(Br)o2)c(=O)n(-c2ccccc2)n1C | 0.957 | -3.3 | 2.3 | -0.4 | .
COCCNC(=S)N/N=C(\C)c1ccc(OC)cc1 | -0.0879 | 0.3 | 5.4 | 0.5 | -0.414
O=C(c1cccc(F)c1)N1CCN(c2cccc(Cl)c2)CC1 | . | . | 21.5* | -2.1 | .
CCOc1cc(C#N)c(NC(=O)c2cccnc2)cc1OCC | 0.629 | . | 38.9* | -0.6 | .
Cc1cc(Nc2ccccc2)n(-c2nc3ccccc3[nH]2)n1 | 3.33* | 1.1 | 3.6 | -2.2 | .
CCc1nnc(NC(=O)CSc2nnc(-c3ccccc3O)n2-c2ccc(C)cc2C)s1 | -0.525 | 0.4 | 37.9* | 3.3 | .
COc1ccccc1C(=O)N1CCN(c2cccc(Cl)c2)CC1 | -2.55 | 56.4* | 31.1* | 5.8 | 1.01
CCSC1=NC2(CCCCC2)Nc2sc3c(c21)CCCC3 | 0.854 | . | 2.5 | -0.1 | -0.0105
CCc1ccc(O)c(N=Cc2cccc(C)c2O)c1 | -0.734 | 1.3 | 6.3 | -1.5 | .
Cc1cc(NC(=O)c2ccccc2F)n(-c2nc3ccccc3[nH]2)n1 | 0.126 | -1.6 | 4.5 | 1.5 | -0.806
COc1ccc(C2(CNC(=O)c3ccc(OCC(C)C)cc3)CCOCC2)cc1 | -1.34 | -1.8 | 4.3 | 0.2 | .
O=c1[nH]c(-c2cccnc2)nc2sc(-c3ccccc3)cc12 | -0.479 | 120.3* | 20.1* | -1.0 | -0.0287
CCC1CCCCN1Cc1ccc(N)cc1 (configuration not stated) | 0.267 | -3.6 | 1.7 | -0.4 | 0.86
COc1ccc(N2CCN(c3oc(Cc4ccccc4)nc3C#N)CC2)cc1 | 0.0211 | 2.2 | 29.2* | 2.3 | .
SMILES | Cl transport mod | bCat nuc transl | MT stabilizer | DTT redox prof | ROMK primary
O=C(Nc1nnc(-c2ccccc2Cl)o1)c1ccc(S(=O)(=O)N2CCCCCC2)cc1 | 8.49* | -7.3 | 3.6 | 3.3 | .
Cc1cc(C)cc(-n2c(C)cc(/C=C3\C(=N)N4N=C(CC(C)C)SC4=NC3=O)c2C)c1 | 0.929 | -1.4 | 5.8 | 0.1 | .
Cc1cc(C#N)c2ccccc2n1 | 0.591 | 0.7 | 5.0 | 2.0 | .
CCSc1nc2sc3c(c2c(=O)n1C1CCCCC1)CCN(C)C3 | . | 1.4 | . | . | .
O=C(c1cccc(N2C(=O)C3C4C=CC(C4)C3C2=O)c1)N1CCN(c2ccccc2)CC1 (configuration not stated) | -0.129 | 0.4 | 3.9 | 0.0 | -0.418
FC(F)(F)c1cccc(CN2CCC(c3cc(-c4cccs4)n[nH]3)CC2)c1 | -0.0731 | 0.5 | 28.6* | -1.0 | 1.93
Cc1nn(-c2ccccc2)c(Cl)c1/C=C(\CC(=O)O)c1nc2ccccc2s1 | -2.99* | -0.6 | 1.7 | 0.1 | 1.3
COC(=O)c1c(NC(=O)c2ccccc2)sc(C(N)=O)c1C | 0.188 | 8.6 | 2.7 | -1.2 | 0.0954
COc1ccc(S(=O)(=O)Nc2cccc(-c3ccc4nncn4n3)c2)cc1F | . | 2.9 | 29.8* | -0.8 | .
CC(=O)c1ccc(O)c(CSC2=NCCS2)c1 | 0.0633 | -2.8 | 3.2 | 0.6 | 0.278
COc1c(OC)c(O)c2c(=O)c(O)c(-c3ccccc3)oc2c1OC | 51.6* | -0.7 | 1.9 | 0.5 | .
Cc1nc2c3cc(F)ccc3n(Cc3ccccc3)c2s1 | -0.286 | -0.3 | 28.0* | -0.6 | 0.245
Clc1ccc(Cn2ncc3c(NCc4ccco4)ncnc32)c(Cl)c1 | -2.55 | . | 46.0* | 2.2 | 0.0292
CN(C)/N=C/c1c(O)ccc2ccccc12 | -0.00536 | -3.8 | 1.9 | -0.6 | -0.234
COc1cc(C(=O)NC(=S)N(CCc2ccccc2)CCc2ccccc2)cc(OC)c1OC | 73.1* | 0.7 | 3.4 | -0.1 | 3.26*
O=C1/C(=C/c2cccnc2)CCC/C1=C\c1cccnc1 | -0.137 | -2.5 | 29.3* | -0.2 | -4.58*
Cc1ccc(/C=C2\SC(=S)N(C(Cc3ccccc3)C(=O)O)C2=O)cc1 (configuration not stated) | -3.45* | -0.8 | 2.6 | 0.1 | -2.99*
CCOc1cc(C(=O)Nc2ccc(F)cc2)cc(Br)c1OC | 0.0629 | -0.5 | 2.9 | -0.6 | .
CCOc1ccc2nc(/N=C/c3c(C)[nH]n(-c4ccccc4)c3=O)sc2c1 | 76.8* | . | 3.5 | 0.1 | 2.6*
COc1ccccc1C(C)NC(=O)c1ccc(C)o1 (configuration not stated) | -1.22 | . | 43.7* | 2.8 | 0.029
CCCCOc1ccc(Nc2cc(Cl)ccc2C(=O)O)cn1 | 13.1* | -0.5 | . | . | 3.1*
CC(=O)N1CCC(N(CCN2CCOCC2)C(=S)Nc2cc(C)ccc2C)CC1 | 0.0276 | -0.2 | 3.2 | -0.5 | -0.129
CC(NC(=O)COC(=O)CCc1ccccc1)c1ccccc1 (configuration not stated) | -0.0808 | . | 2.1 | 0.1 | 0.95
CCn1c(=S)[nH]c2scc(-c3cccs3)c2c1=O | 59.9* | -1.7 | 3.3 | -0.4 | 12.8*
Cc1cccc(OCC(=O)NNC(=O)C2CCCCC2C(=O)O)c1 (configuration not stated) | 0.392 | . | 2.5 | -0.4 | -0.77
COC(=O)Nc1nc(-c2ccccc2)c(C(=O)c2ccccc2)s1 | 0.0413 | 162.1* | 12.3 | 0.0 | 3.04

Compound activity: PubChem, several laboratories
